Laboratory results taken from ChEMBL document CHEMBL4364345, “Synthesis and evaluation of 1,3,4-oxadiazole derivatives for development as broad-spectrum antibiotics” (Bioorg Med Chem, 2019).
Values after ≈ are worked out from the molar mass of the structure shown. Active and inactive are the calls of the source.

Legend:
[1] = system: Huh-7; assay: Cytotoxicity against human HuH7 cells assessed as decrease in cell viability in MTT assay; format: cell-based
Summary of the method: (§1)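 Cell viability was measured by MTT on a robotic screening platform. Residual viability was expressed as a percentage of the mean viable cells in DMSO-treated controls. Under 25-30% viability was considered cytotoxic, and IC50 values were derived.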

[2] = system: Kocuria rhizophila; assay: Antimicrobial activity against Kocuria rhizophila clinical isolate at 50 ug/disk incubated for 20 +/- 4 hrs by agar disk diffusion method; format: functional; conditions: read-out: DIZ
Summary of the method: (§2)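 Agar disk diffusion on Mueller-Hinton agar swab-seeded from a 0.5 McFarland inoculum (about 10^8 CFU/ml). Cellulose discs got 50 μg compound (10 μl of 5 g/L in DMSO); a 10 μL DMSO disc was the control. Incubated aerobically at 35 ± 2 °C for 20 ± 4 h, then growth-inhibition diameters measured.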

[3] = system: Staphylococcus aureus; assay: Antimicrobial activity against Staphylococcus aureus clinical isolate at 50 ug/disk incubated for 20 +/- 4 hrs by agar disk diffusion method; format: functional; conditions: read-out: DIZ; summary of the method: as §2
[4] = system: Staphylococcus epidermidis; assay: Antimicrobial activity against Staphylococcus epidermidis clinical isolate at 50 ug/disk incubated for 20 +/- 4 hrs by agar disk diffusion method; format: functional; conditions: read-out: DIZ; summary of the method: as §2
[5] = system: Streptococcus pyogenes; assay: Antimicrobial activity against Streptococcus pyogenes clinical isolate at 50 ug/disk incubated for 20 +/- 4 hrs by agar disk diffusion method; format: functional; conditions: read-out: DIZ
Summary of the method: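 Plates of MH + 5% horse blood were swabbed with a 0.5 McFarland inoculum and received discs with 50 μg compound (from 5 g/L in DMSO) plus a 10 μL DMSO control disc. Incubation at 35 ± 2 °C aerobically with 5% CO2 for 20 ± 4 h, then zone diameters measured.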

[6] = system: Enterococcus faecium; assay: Antimicrobial activity against Enterococcus faecium AUS0004 at 50 ug/disk incubated for 20 +/- 4 hrs by agar disk diffusion method; format: functional; conditions: read-out: DIZ; summary of the method: as §2
[7] = system: Enterobacter cloacae; assay: Antimicrobial activity against Enterobacter cloacae clinical isolate at 50 ug/disk incubated for 20 +/- 4 hrs by agar disk diffusion method; format: functional; conditions: read-out: DIZ; summary of the method: as §2
[8] = system: Escherichia coli; assay: Antimicrobial activity against Escherichia coli clinical isolate at 50 ug/disk incubated for 20 +/- 4 hrs by agar disk diffusion method; format: functional; conditions: read-out: DIZ; summary of the method: as §2
[9] = system: Morganella morganii; assay: Antimicrobial activity against Morganella morganii EB6 clinical isolate at 50 ug/disk incubated for 20 +/- 4 hrs by agar disk diffusion method; format: functional; conditions: read-out: DIZ; summary of the method: as §2
[10] = system: Morganella morganii; assay: Antimicrobial activity against Morganella morganii EB8clinical isolate at 50 ug/disk incubated for 20 +/- 4 hrs by agar disk diffusion method; format: functional; conditions: EB8, read-out: DIZ; summary of the method: as §2
[11] = system: Staphylococcus aureus; assay: Antimicrobial activity against Staphylococcus aureus ATCC 29213 by broth microdilution method; format: functional
Summary of the method: (§3)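 MICs were set by broth microdilution following EUCAST guidelines, from three independent experiments reported as values or ranges. MICs were measured only where disk-diffusion inhibition diameters were 9 mm or more.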

[12] = system: Staphylococcus epidermidis; assay: Antimicrobial activity against Staphylococcus epidermidis clinical isolate by broth microdilution method; format: functional; summary of the method: as §3
[13] = system: Clostridium perfringens; assay: Antimicrobial activity against Clostridium perfringens clinical isolate by broth microdilution method; format: functional
Summary of the method: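 MIC by broth microdilution following EUCAST guidelines; values or ranges from three independent experiments. MICs were determined only where the disk diffusion inhibition diameter was at least 9 mm.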

[14] = system: Enterococcus faecalis; assay: Antimicrobial activity against Enterococcus faecalis ATCC 29212 by broth microdilution method; format: functional; summary of the method: as §3
[15] = system: Enterococcus faecium; assay: Antimicrobial activity against Enterococcus faecium AUS0004 by broth microdilution method; format: functional; summary of the method: as §3
[16] = system: Mycolicibacterium fortuitum; assay: Antimicrobial activity against Mycobacterium fortuitum clinical isolate by broth microdilution method; format: functional; summary of the method: as §3
[17] = system: HCT-116; assay: Cytotoxicity against human HCT116 cells assessed as decrease in cell viability in MTT assay; format: cell-based; summary of the method: as §1
[18] = system: NCI-H727; assay: Cytotoxicity against human NCI-H727 cells assessed as decrease in cell viability in MTT assay; format: cell-based; summary of the method: as §1
[19] = system: Escherichia coli; assay: Antimicrobial activity against Escherichia coli BW25113 at 10 mM/disk incubated for 20 +/- 4 hrs by agar disk diffusion method; format: functional; conditions: read-out: DIZ
[20] = system: Escherichia coli; assay: Antimicrobial activity against Escherichia coli BW25113 by broth microdilution method; format: functional
Summary of the method: (§4)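 MIC by broth microdilution per EUCAST guidelines, in E. coli BW25113 and its previously described deletion derivative.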

[21] = system: Escherichia coli; assay: Antimicrobial activity against TolC deficient Escherichia coli BW25113 by broth microdilution method; format: functional; summary of the method: as §4
[22] = system: Escherichia coli; assay: Antimicrobial activity against arfA-arfB TolC deficient Escherichia coli BW25113 by agar disk diffusion method; format: functional
[23] = system: Escherichia coli; assay: Bactericidal activity against TolC deficient Escherichia coli BW25113 by broth microdilution method; format: functional
[24] = system: Enterococcus faecalis; assay: Synergistic antimicrobial activity against Enterococcus faecalis ATCC 29212 assessed as DIZ at 50 ug/disk incubated for 20 +/- 4 hrs in presence of rifampicin by agar disk diffusion method (reference value: 20 millimeter); format: functional; conditions: read-out: DIZ
[25] = system: Enterococcus faecalis; assay: Synergistic antimicrobial activity against Enterococcus faecalis ATCC 29212 assessed as DIZ at 50 ug/disk incubated for 20 +/- 4 hrs in presence of streptomycin by agar disk diffusion method (reference value: 18 millimeter); format: functional; conditions: read-out: DIZ
[26] = system: Enterococcus faecium; assay: Synergistic antimicrobial activity against Enterococcus faecium AUS0004 assessed as DIZ at 50 ug/disk incubated for 20 +/- 4 hrs in presence of rifampicin by agar disk diffusion method (reference value: 10 millimeter); format: functional; conditions: read-out: DIZ
[27] = system: Enterococcus faecium; assay: Synergistic antimicrobial activity against Enterococcus faecium AUS0004 assessed as DIZ at 50 ug/disk incubated for 20 +/- 4 hrs in presence of ampicillin by agar disk diffusion method (reference value: 6 millimeter); format: functional; conditions: read-out: DIZ
[28] = system: Enterococcus faecium; assay: Synergistic antimicrobial activity against Enterococcus faecium AUS0004 assessed as DIZ at 50 ug/disk incubated for 20 +/- 4 hrs in presence of erythromycin by agar disk diffusion method (reference value: 6 millimeter); format: functional; conditions: read-out: DIZ
[29] = system: Listeria monocytogenes; assay: Synergistic antimicrobial activity against Listeria monocytogenes clinical isolate assessed as DIZ at 50 ug/disk incubated for 20 +/- 4 hrs in presence of moxalactam by agar disk diffusion method (reference value: 13 millimeter); format: functional; conditions: read-out: DIZ
[30] = system: Listeria monocytogenes; assay: Synergistic antimicrobial activity against Listeria monocytogenes clinical isolate assessed as DIZ at 50 ug/disk incubated for 20 +/- 4 hrs in presence of fosfomycin by agar disk diffusion method (reference value: 6 millimeter); format: functional; conditions: read-out: DIZ

Structure (SMILES) | IC50 [1] [µM] | zone of inhibition at 50 µg/disc [2] [mm] | zone of inhibition at 50 µg/disc [3] [mm] | zone of inhibition at 50 µg/disc [4] [mm] | zone of inhibition at 50 µg/disc [5] [mm] | zone of inhibition at 50 µg/disc [6] [mm] | zone of inhibition at 50 µg/disc [7] [mm] | zone of inhibition at 50 µg/disc [8] [mm] | zone of inhibition at 50 µg/disc [9] [mm] | zone of inhibition at 50 µg/disc [10] [mm] | MIC [11] [µg/mL] | MIC [12] [µg/mL] | MIC [13] | MIC [14] [µg/mL] | MIC [15] [µg/mL] | MIC [16] [µg/mL] | IC50 [17] [µM] | zone of inhibition at 10000 µM [19] [mm] | MIC [20] [µM] | diameter of the inhibition zone (DIZ) [22] [mm] | other results
O=C(Nc1nnc(-c2ccc(F)cc2)o1)c1ccc(Cl)cc1 | 20 | 11 | 17 | 15 | 6 | 6 | 6 | 6 | 6 | 6 | 0.5 to 4 (≈ 1.57 to 12.6 µM) | 0.5 to 4 (≈ 1.57 to 12.6 µM) | 4 µg/mL (≈ 12.6 µM) | 16 (≈ 50.4 µM) | 16 (≈ 50.4 µM) | 32 (≈ 101 µM) | 17 | 6 | > 128 | 12.3 | IC50 [18]: 18 µM; MIC [21]: 2 µM (≈ 0.635 µg/mL); MBC [23]: > 32 µM
O=C(Nc1ncc(-c2ccc(F)cc2)o1)c1ccc(Cl)cc1 | 3 | 18 | 20 | 18 | 6 | 12 | 6 | 6 | 6 | 6 | 0.5 to 4 (≈ 1.58 to 12.6 µM) | 0.25 (≈ 0.789 µM) | inactive | 2 to 16 (≈ 6.31 to 50.5 µM) | 1 to 4 (≈ 3.16 to 12.6 µM) | 32 to 64 (≈ 101 to 202 µM) | 2 | 6 | > 128 | 14 | zone of inhibition at 50 µg/disc [24]: 20 mm; zone of inhibition at 50 µg/disc [25]: 19 mm; zone of inhibition at 50 µg/disc [26]: 15 mm; zone of inhibition at 50 µg/disc [27]: 13 mm; zone of inhibition at 50 µg/disc [28]: 12 mm; zone of inhibition at 50 µg/disc [29]: 17 mm; zone of inhibition at 50 µg/disc [30]: 15 mm
O=C(Nc1nnc(-c2ccc(C(F)(F)F)cc2)o1)c1ccc(Cl)nc1 | > 25 | 28 | 30 | 28 | 10 | 23 | 6 | 6 | 6 | 6 | 2 to 4 (≈ 5.42 to 10.8 µM) | 1 to 2 (≈ 2.71 to 5.42 µM) | 4 µg/mL (≈ 10.8 µM) | 2 to 4 (≈ 5.42 to 10.8 µM) | 2 (≈ 5.42 µM) | 8 (≈ 21.7 µM) | > 25 | 6 | > 128 | 22.05 | zone of inhibition at 50 µg/disc [24]: 23 mm; zone of inhibition at 50 µg/disc [25]: 22 mm; zone of inhibition at 50 µg/disc [26]: 22 mm; zone of inhibition at 50 µg/disc [27]: 24 mm; zone of inhibition at 50 µg/disc [28]: 22 mm; zone of inhibition at 50 µg/disc [29]: 30 mm; zone of inhibition at 50 µg/disc [30]: 29 mm; IC50 [18]: > 25 µM; MIC [21]: 1 µM (≈ 0.369 µg/mL); MBC [23]: > 32 µM
O=C(Nc1nnc(-c2ccc(C(F)(F)F)cc2)o1)c1cccc(Cl)c1 | 20 | 30 | 28 | 27 | 9 | 21 | 6 | 6 | 6 | 6 | 2 (≈ 5.44 µM) | 0.0625 to 0.25 (≈ 0.17 to 0.68 µM) | 2 to 4 µg/mL (≈ 5.44 to 10.9 µM) | 0.125 to 1 (≈ 0.34 to 2.72 µM) | 0.0625 to 0.25 (≈ 0.17 to 0.68 µM) | 16 to 32 (≈ 43.5 to 87 µM) | 10 | 6 | > 128 | 22.6 | zone of inhibition at 50 µg/disc [24]: 23 mm; zone of inhibition at 50 µg/disc [25]: 24 mm; zone of inhibition at 50 µg/disc [26]: 26 mm; zone of inhibition at 50 µg/disc [27]: 24 mm; zone of inhibition at 50 µg/disc [28]: 22 mm; zone of inhibition at 50 µg/disc [29]: 33 mm; zone of inhibition at 50 µg/disc [30]: 30 mm; IC50 [18]: 10 µM; MBC [21]: 16 µM (≈ 5.88 µg/mL); MIC [21]: 0.25 µM (≈ 0.0919 µg/mL); MBC [23]: 16 µM (≈ 5.88 µg/mL)
